# Tests used:
# [1] = test system: A549; assay: Cell cycle arrest in human A549 cells assessed as accumulation at G2 phase at 1 uM after 24 hrs using propidium iodide staining by flow cytometry (reference value: 1%); assay type: functional
# In short: (§1)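 A549 at 1.2 × 10^5 cells/ml in six-well plates exposed 24 h to 1, 3 or 10 µM; PBS-washed, fixed overnight in 70% ethanol, RNase (100 µg/ml) digestion 45 min at 37 °C, propidium iodide staining; flow cytometric DNA content gives sub-G1 (apoptotic), G1, S and G2-M fractions versus untreated cells.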
# [2] = test system: A549; assay: Cell cycle arrest in human A549 cells assessed as accumulation at G1 phase at 10 uM after 24 hrs using propidium iodide staining by flow cytometry (reference value: 59%); assay type: functional; in short: as §1
# [3] = test system: HL-60; assay: Antiproliferative activity against human HL60 cells assessed as growth inhibition at 10 uM after 48 hrs by SRB assay; assay type: functional; conditions: HL-60, 48 h, read-out: GI
# [4] = test system: A-431; assay: Antiproliferative activity against human A431 cells after 48 hrs by SRB assay; assay type: functional, cell-based; conditions: A-431, 48 h
# [5] = test system: A549; assay: Cell cycle arrest in human A549 cells assessed as accumulation at G1 phase at 3 uM after 24 hrs using propidium iodide staining by flow cytometry (reference value: 59%); assay type: functional; in short: as §1
# [6] = test system: A549; assay: Antiproliferative activity against human A549 cells after 48 hrs by SRB assay; assay type: functional, cell-based; conditions: A549, 48 h
# [7] = test system: T47D; assay: Antiproliferative activity against human T47D cells assessed as growth inhibition at 10 uM after 48 hrs by SRB assay; assay type: functional; conditions: read-out: GI
# [8] = Antiproliferative activity against human MIAPaCa2 cells assessed as growth inhibition at 10 uM after 48 hrs by SRB assay; assay type: functional; conditions: MIA PaCa-2, 48 h, read-out: GI
# [9] = test system: A549; assay: Cell cycle arrest in human A549 cells assessed as accumulation at G1 phase at 1 uM after 24 hrs using propidium iodide staining by flow cytometry (reference value: 59%); assay type: functional; in short: as §1
# [10] = test system: PC-3; assay: Antiproliferative activity against human PC3 cells assessed as growth inhibition at 10 uM after 48 hrs by SRB assay; assay type: functional; conditions: PC-3, 48 h, read-out: GI
# [11] = test system: A549; assay: Cell cycle arrest in human A549 cells assessed as accumulation at G2 phase at 3 uM after 24 hrs using propidium iodide staining by flow cytometry (reference value: 1%); assay type: functional; in short: as §1
# [12] = test system: A549; assay: Cell cycle arrest in human A549 cells assessed as accumulation at S phase at 1 uM after 24 hrs using propidium iodide staining by flow cytometry (reference value: 40%); assay type: functional; in short: as §1
# [13] = test system: A549; assay: Antiproliferative activity against human A549 cells assessed as growth inhibition at 10 uM after 48 hrs by SRB assay; assay type: functional; conditions: A549, 48 h, read-out: GI
# [14] = Antiproliferative activity against human NCI-H322 cells after 48 hrs by SRB assay; assay type: functional, cell-based; conditions: NCI-H322, 48 h
# [15] = test system: A549; assay: Induction of apoptosis in human A549 cells assessed as nuclear condensation, membrane blebbing and formation of apoptotic bodies after 24 hrs using DAPI staining by fluorescence microscopic analysis; assay type: functional, cell-based
# In short: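 A549 (1.5 × 10^5 cells/ml) treated 24 h at 1, 3, 5, 10 µM; trypsinized, methanol-fixed 20 min at −20 °C, DAPI (1 µg/ml) 20 min at 37 °C; nuclei scored by UV fluorescence microscopy at 40× for condensation, blebbing, apoptotic bodies; paclitaxel 1 µM positive control, untreated cells as reference.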
# [16] = test system: A-431; assay: Antiproliferative activity against human A431 cells assessed as growth inhibition at 10 uM after 48 hrs by SRB assay; assay type: functional; conditions: A-431, 48 h, read-out: GI
# [17] = test system: A549; assay: Cell cycle arrest in human A549 cells assessed as accumulation at S phase at 3 uM after 24 hrs using propidium iodide staining by flow cytometry (reference value: 40%); assay type: functional; in short: as §1
# [18] = test system: T98G; assay: Antiproliferative activity against human T98G cells after 48 hrs by SRB assay; assay type: functional, cell-based
# [19] = test system: A549; assay: Induction of apoptosis in human A549 cells assessed as reduction of procaspase-3 expression after 24 hrs by Western blot analysis; assay type: functional, cell-based
# In short: (§2)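 Cells treated 24 h (HL-60 at 5, 20, 30 µM; A549 at 1, 3, 10 µM); RIPA lysates, 70 µg protein resolved by SDS-PAGE, transferred to PVDF, blocked in 5% milk, probed for PARP-1 and procaspase-3 with HRP secondaries, ECL detection.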
# [20] = test system: A549; assay: Cell cycle arrest in human A549 cells assessed as accumulation at S phase at 10 uM after 24 hrs using propidium iodide staining by flow cytometry (reference value: 40%); assay type: functional; in short: as §1
# [21] = test system: A549; assay: Cell cycle arrest in human A549 cells assessed as accumulation at G2 phase at 10 uM after 24 hrs using propidium iodide staining by flow cytometry (reference value: 1%); assay type: functional; in short: as §1
# [22] = test system: T98G; assay: Antiproliferative activity against human T98G cells assessed as growth inhibition at 10 uM after 48 hrs by SRB assay; assay type: functional; conditions: read-out: GI
# [23] = Antiproliferative activity against human NCI-H322 cells assessed as growth inhibition at 10 uM after 48 hrs by SRB assay; assay type: functional; conditions: NCI-H322, 48 h, read-out: GI
# [24] = test system: A549; assay: Induction of apoptosis in human A549 cells at 10 uM after 24 hrs using propidium iodide staining by flow cytometry (reference value: 7%); assay type: functional; in short: as §1
# [25] = test system: A549; assay: Induction of apoptosis in human A549 cells at 1 uM after 24 hrs using propidium iodide staining by flow cytometry (reference value: 7%); assay type: functional; in short: as §1
# [26] = test system: A549; assay: Induction of apoptosis in human A549 cells assessed as cleavage of PARP1 after 24 hrs by Western blot analysis; assay type: functional, cell-based; in short: as §2
# [27] = test system: A549; assay: Induction of apoptosis in human A549 cells at 3 uM after 24 hrs using propidium iodide staining by flow cytometry (reference value: 7%); assay type: functional; in short: as §1
smiles,measurement,setting,value
CCN(CC)c1ncnc2sc(Nc3ccc(Cl)cc3)nc12,Activity,[1],1%
same,Activity,[2],31%
same,inhibition of growth at 10 µM,[3],22%
same,IC50,[4],3.1 µM
same,Activity,[5],65%
same,IC50,[6],1.4 µM
same,inhibition of growth at 10 µM,[7],18%
same,inhibition of growth at 10 µM,[8],14%
same,Activity,[9],55%
same,inhibition of growth at 10 µM,[10],22%
same,Activity,[11],4%
same,Activity,[12],44%
same,inhibition of growth at 10 µM,[13],81%
same,IC50,[14],7.1 µM
same,Activity,[15],Dose-dependent effect
same,inhibition of growth at 10 µM,[16],82%
same,Activity,[17],31%
same,IC50,[18],3.4 µM
same,Activity,[19],Dose-dependent effect
same,Activity,[20],43%
same,Activity,[21],26%
same,inhibition of growth at 10 µM,[22],74%
same,inhibition of growth at 10 µM,[23],57%
same,Activity,[24],53%
same,Activity,[25],22%
same,Activity,[26],Dose-dependent effect
same,Activity,[27],44%

# Reference: ChEMBL document CHEMBL3085659, “Synthesis, antiproliferative and apoptosis-inducing activity of thiazolo[5,4-d]pyrimidines” (Eur J Med Chem, 2013)
